This excerpt belongs to a sample that is enriched for hits.
IDH1 mut inh = inhibitors of human IDH1 R132H. IDH1 R132H reductase, diaphorase/resazurin fluorescence, 60 min. inhibition, % at 10 µM. 0.18% of 70,000 active. AID 624101; in the data active means inhibition above about 34%; inconclusive means no clear call, values can overlap the other calls; inactive means below about 11%;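 further: 0% = DMSO and 100% = no enzyme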
KDM4C inh = inhibitors of human demethylase GASC-1 KDM4C; AID 720574; GST-KDM4C 2-372, H3K9me3 peptide, LANCE TR-FRET; inhibition, % at 12.5 µM; 0.15% of 96,000 active;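 active means mean replicate inhibition above about 25%, with at least 55% of replicates also reaching it, limit read from the data, passing the limit was not always enough; inconclusive means only one of those two conditions met; inactive means neither condition met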
Target sequence (Q9H3R0 2-372 limits assumed): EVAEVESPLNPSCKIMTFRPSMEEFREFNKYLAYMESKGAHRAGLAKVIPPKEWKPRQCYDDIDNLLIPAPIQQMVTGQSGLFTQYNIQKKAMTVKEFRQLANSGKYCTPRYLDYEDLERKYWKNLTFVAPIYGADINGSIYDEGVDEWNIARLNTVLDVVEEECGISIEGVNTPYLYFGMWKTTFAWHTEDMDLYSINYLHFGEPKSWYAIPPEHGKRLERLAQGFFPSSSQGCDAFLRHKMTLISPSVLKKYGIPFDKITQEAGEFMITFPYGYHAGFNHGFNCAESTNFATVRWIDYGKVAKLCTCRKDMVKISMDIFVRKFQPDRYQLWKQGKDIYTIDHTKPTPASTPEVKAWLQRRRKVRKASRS
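reagent = H3K9me3 peptide substrate, Fe(II), 2-oxoglutarate | system = GST-tagged GASC-1 (JMJD2C) catalytic fragment, aa 2-372 | amount = enzyme final amount 10 nM | read-out = Fall in 671/618 emission ratio as inhibition | medium = HEPES buffer, pH 7.5, plus ascorbate | schedule = 30 min reaction, 60 min detection, RT | measured by = LANCE TR-FRET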
T cruzi growth-1 = inhibitors of T. cruzi proliferation. T. cruzi beta-gal in NIH3T3, GalScreen luminescence, 90 h. inhibition, % at 8.34 µM. 5.9% of 77,000 active;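 active means mean inhibition above about 93%, with at least 55% of replicates each passing it, limit read from the data, passing the limit was not always enough; inconclusive means only one of those two conditions holds; inactive means neither condition holds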
T cruzi growth-2 = blocks T. cruzi growth in NIH3T3 host cells; shares compounds with T cruzi growth-1; inhibition, % at 8.35 µM; T. cruzi beta-gal in NIH3T3, GalScreen luminescence, 90 h; 72% of 5,600 active; AID 651739;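 active means mean replicate inhibition above about 95% and at least 55% of replicates individually reaching it, limit read from the data; inconclusive means only one of the two criteria is met; inactive means neither criterion is met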
T cruzi growth-3 = Trypanosoma cruzi proliferation inhibition. shares compounds with T cruzi growth-1. AID 651740. 21% of 5,600 active. T. cruzi beta-gal in NIH3T3, GalScreen luminescence, 90 h. inhibition, % at 2.09 µM;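 active means mean inhibition above about 95%, with at least 55% of replicates also reaching it, limit read from the data; inconclusive means meets just one of the two conditions; inactive means meets neither condition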;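 further: plate controls were neutral control median for no effect and positive control median for full effect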
NIH3T3 tox = NIH/3T3 (mouse) viability loss; cytotoxicity (signal decrease), % at 8.35 µM; shares compounds with T cruzi growth-1; 14% of 5,600 active; NIH/3T3 viability, CellTiter-Glo ATP luminescence, 90 h;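 active means mean signal decrease across replicates above about 35% based on untreated-well scatter, with enough replicates individually passing, limit read from the data; inconclusive means no rule stated though some were filed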;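 further: 0% = median of neutral control wells and 100% = median of positive control wells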
NIH3T3 tox 2 = kills mouse NIH/3T3 fibroblasts; shares compounds with T cruzi growth-1; NIH/3T3 viability, CellTiter-Glo ATP luminescence, 90 h; inhibition, % at 24.9 µM; 56% of 5,600 active;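 active means mean loss of cell viability signal at or above a set limit, and enough replicates individually reaching it; inconclusive means meets only the mean limit or only the replicate share; inactive means meets neither condition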;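 further: 0% = median of neutral control wells and 100% = median of positive control wells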
Starred values were filed as active, the others as inactive; u = inconclusive; x = no result given.

SMILES | IDH1 mut inh | KDM4C inh | T cruzi growth-1 | T cruzi growth-2 | T cruzi growth-3 | NIH3T3 tox | NIH3T3 tox 2
COc1ccc(CNC(=O)C[C@@H]2C[C@H]3c4cc(NS(=O)(=O)c5ccc(F)cc5)ccc4O[C@H]3[C@@H](CO)O2)cc1 | 0 | -1 | 10 | x | x | x | x
CO[C@@H]1CN(C)C(=O)c2cc(NS(=O)(=O)c3ccc(F)cc3)ccc2OC[C@@H](C)N(C)C[C@H]1C | 0 | 1 | 16 | x | x | x | x
CC=Cc1ccc2n(c1=O)C[C@H]1[C@H](CO)[C@@H](C(=O)NCc3ccccc3)[C@@H]2N1C (mixture of isomers) | x | -2 | 96* | 43 | 19 | 9 | 5
CC(C)CC#Cc1ccc2c(c1)O[C@H](CN(C)C(=O)Nc1ccccc1)[C@H](C)CN([C@@H](C)CO)S2(=O)=O | 0 | -1 | 107* | 108* | u | 21 | 81*
COc1ccc(NC(=O)NC(C)c2cn(C)nc2C)c(OC)c1 (configuration not stated) | 0 | x | x | x | x | x | x
Cc1noc(C)c1S(=O)(=O)Nc1ccc2c(c1)C(=O)N([C@@H](C)CO)C[C@H](C)[C@@H](CN(C)C(=O)c1ccccc1)OCCCC[C@H](C)O2 | -1 | 3 | -88 | x | x | x | x
COc1ccccc1C#Cc1ccc2c(c1)O[C@H](CN(C)Cc1cncnc1)[C@H](C)CN([C@H](C)CO)S2(=O)=O | -6 | 3 | 95 | x | x | x | x
CCCN(C)C[C@H]1OCCCC[C@@H](C)Oc2ccc(NS(C)(=O)=O)cc2C(=O)N([C@H](C)CO)C[C@@H]1C | x | -1 | 38 | x | x | x | x
COc1ccccc1-c1ccc2c(c1)O[C@@H](CN(C)C)[C@@H](C)CN([C@H](C)CO)S2(=O)=O | -1 | 2 | -3 | x | x | x | x
C[C@@H]1CCCCO[C@H](CN(C)Cc2ccc3c(c2)OCO3)[C@@H](C)CN([C@H](C)CO)C(=O)c2cc(NC(=O)Nc3cccc4ccccc34)ccc2O1 | 1 | -3 | 91 | x | x | x | x
Cc1ccc(S(=O)(=O)Nc2ccc3c(c2)C(=O)N([C@@H](C)CO)C[C@@H](C)[C@H](CN(C)S(=O)(=O)c2ccc(C)cc2)OCCCC[C@@H](C)O3)cc1 | 2 | 0 | 101* | 102* | u | 0 | 13
C[C@@H](NC(=O)C[C@@H]1C[C@H]2c3cc(N(C)C)ccc3O[C@H]2[C@@H](CO)O1)c1ccccc1 | -3 | 8 | 13 | x | x | x | x
O=C(NCCc1ccccc1)[C@H]1[C@H](CO)[C@H]2Cn3c(cccc3=O)[C@@H]1N2C(=O)C1CCC1 | x | 0 | 99* | 66 | 21 | 10 | -11
C[C@@H]1CN([C@@H](C)CO)C(=O)c2cccc(NC(=O)c3ccc(-c4nccs4)cc3)c2O[C@@H]1CN(C)C(=O)Nc1ccccc1 | -3 | -4 | 31 | x | x | x | x
C[C@H]1CN([C@@H](C)CO)C(=O)c2cccc(NC(=O)c3nc4ccccc4s3)c2O[C@@H]1CN(C)Cc1ccc(C(F)(F)F)cc1 | x | -2 | 94 | x | x | x | x
COc1ccccc1NC(=O)N[C@H]1C=C[C@@H](CC(=O)N[C@@H](C)c2ccccc2)O[C@H]1CO | 0 | -2 | 27 | x | x | x | x
COc1ccc(-c2ccc3c(c2)O[C@H](CN(C)Cc2cccnc2)[C@@H](C)CN([C@H](C)CO)S3(=O)=O)cc1 | -2 | -2 | x | x | x | x | x
C[C@H]1CN([C@@H](C)CO)S(=O)(=O)c2ccc(C#Cc3ccccc3)cc2O[C@@H]1CN(C)C | 1 | -1 | 102* | 105* | 41 | 5 | 103*
C[C@H](CO)N1C[C@H](C)[C@@H](CN(C)Cc2ccccc2)OCCCC[C@H](C)Oc2ccc(NS(=O)(=O)c3ccccc3)cc2C1=O | -1 | 1 | 21 | x | x | x | x
C[C@@H]1CN([C@@H](C)CO)C(=O)c2cc(NC(=O)Nc3cccc4ccccc34)ccc2O[C@@H](C)CCCCO[C@@H]1CN(C)Cc1ccc2c(c1)OCO2 | -2 | -1 | 102* | 110* | 75 | 13 | 23
CCCNC(=O)N1[C@@H]2CN(C(=O)Nc3cccc(Cl)c3)c3ccccc3[C@@H]2[C@@H]1CO | x | -1 | 69 | x | x | x | x
CN(C)C(=O)[C@@H]1[C@@H](CO)[C@@H]2Cn3c(cccc3=O)[C@H]1N2C(=O)c1ccccc1 | x | 1 | 53 | x | x | x | x
Cc1ccc(S(=O)(=O)N(C)C[C@@H]2Oc3cc(C#CC4CCCC4)ccc3S(=O)(=O)N([C@H](C)CO)C[C@H]2C)cc1 | 0 | 2 | 128* | 103* | u | 74* | 66*
COc1ccc(NC(=O)N(C)C[C@H]2OCCCC[C@@H](C)Oc3ccc(NC(=O)Nc4ccc(C(F)(F)F)cc4)cc3C(=O)N([C@H](C)CO)C[C@@H]2C)cc1 | 1 | 0 | 108* | 111* | 106* | -2 | 26*
COCc1cn(CC[C@@H]2CC[C@H](NC(=O)c3ccccc3)[C@@H](CO)O2)nn1 | 0 | 1 | -10 | x | x | x | x
SMILES | IDH1 mut inh | KDM4C inh | T cruzi growth-1 | T cruzi growth-2 | T cruzi growth-3 | NIH3T3 tox | NIH3T3 tox 2
Cc1noc(C)c1S(=O)(=O)Nc1ccc2c(c1)C(=O)N([C@@H](C)CO)C[C@@H](C)[C@@H](CN(C)Cc1ccc(C(F)(F)F)cc1)OCCCC[C@H](C)O2 | 0 | -1 | 103* | 89 | 110* | 0 | 60*
CN(C)CC(=O)N1CCCCN2[C@H](CO)[C@@H](c3ccc(-c4cncnc4)cc3)[C@H]2C1 | x | 2 | -18 | x | x | x | x
C[C@@H]1CN([C@H](C)CO)C(=O)c2cc(-c3ccc(C(=O)N(C)C)cc3)cnc2O[C@@H]1CN(C)C(=O)CN(C)C | -5 | 0 | 3 | x | x | x | x
C[C@H](CO)N1C[C@H](C)[C@@H](CN(C)Cc2ccc(C(=O)Nc3ccccc3N)cc2)Oc2c(NC(=O)C3CCOCC3)cccc2C1=O | 1 | 4 | 99* | 102* | 87 | 3 | 4
C/C=C/c1ccc([C@@H]2[C@H]3CN(S(=O)(=O)c4ccccc4)CCCCN3[C@H]2CO)cc1 | x | -1 | 84 | x | x | x | x
OC[C@H]1[C@@H](c2ccc(C#Cc3ccccc3F)cc2)[C@@H]2CN(Cc3cncnc3)CCCCN12 | x | 1 | 96* | 104* | 52 | 47* | 104*
C[C@H](CO)N1C[C@H](C)[C@@H](CN(C)Cc2ccc3c(c2)OCO3)Oc2ccc(NC(=O)c3ccncc3)cc2C1=O | 2 | 13 | -3 | x | x | x | x

Compound activity (PubChem)
